Results taken from PubChem BioAssay.
Activity calls are given as the source filed them.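 How the source made its calls, unless noted: active means inhibition above 20% together with a positive visual image hit; inconclusive means visual image hit but inhibition not above 20%; inactive means no visual image hit.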

Key:
[1] = inhibitors of TNFa-induced NFkB p65 translocation, primary screen, imaging, HUVEC, MLSMR starter and 10KST1 sets (AID 438); details: HUVEC TNFa-induced p65 nuclear translocation; cell count: measured here: nuclei count (cytotoxicity indicator), at 2.08 µM; inhibition: at 2 µM, stronger effect = higher value, 0% TNFa-plus-vehicle, 100% no-TNFa wells;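 further: compound added about 3h40 before a 20 min TNFalpha stimulation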;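 on inhibition: signal is the nuclear over cytoplasmic p65 intensity ratio per well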
[2] = inhibitors of E-selectin induction by TNFa, primary screen, imaging, HUVEC, immunofluorescence, MLSMR starter and 10KST1 sets (AID 487;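 active means visually confirmed hit in the image check and inhibition above 20%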;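 on inhibition: signal is fraction of cell area covered by stained E-selectin grains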;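 on nuclei count: 100% = median nuclei count of all wells on the same plate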); details: HUVEC TNFalpha-induced E-selectin immunofluorescence imaging, at 2 µM; inhibition: stronger effect = higher value; nuclei count: measured here: cell number, toxicity
[3] = DUSP6 inhibitors restoring Erk phosphorylation by chemical complementation, primary imaging in DUSP6-transfected HeLa (AID 609;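 active means compounds giving at least 50% inhibition in the cell-based MKP-3 phosphatase rescue imaging test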;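 on inhibition: phospho-Erk level distribution per well compared with pooled transfected vehicle control wells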); details: HeLa MKP-3 transfected, phospho-Erk imaging KS statistic, at 10 µM, cells stimulated with TPA for 15 min
[4] = target: Dual specificity protein phosphatase 6 (Homo sapiens) (UniProt Q16828); assay: as above; details: HeLa MKP-3 transfected, phospho-Erk imaging KS statistic; at 10 µM; stronger effect = higher value; cells stimulated with TPA for 15 min
Chain of Dual specificity protein phosphatase 6 (Homo sapiens) (Q16828 whole entry, looked up): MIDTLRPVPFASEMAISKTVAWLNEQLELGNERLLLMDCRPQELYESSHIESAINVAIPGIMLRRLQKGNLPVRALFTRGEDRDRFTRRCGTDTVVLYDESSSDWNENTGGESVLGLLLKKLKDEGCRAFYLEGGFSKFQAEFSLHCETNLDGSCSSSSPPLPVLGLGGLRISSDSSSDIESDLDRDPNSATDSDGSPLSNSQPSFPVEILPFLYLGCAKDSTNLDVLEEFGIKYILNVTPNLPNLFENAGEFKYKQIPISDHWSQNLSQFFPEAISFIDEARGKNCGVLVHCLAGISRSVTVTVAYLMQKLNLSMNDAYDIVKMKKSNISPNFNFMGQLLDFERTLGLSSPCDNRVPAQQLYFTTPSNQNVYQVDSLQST

[5] = target: Voltage-gated potassium channel subunit beta-2 (Rattus norvegicus) (UniProt P62483); assay: KvBeta enzyme negative modulators, primary screen, biochemical, NADPH fluorescence (AID 622;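 active means fluorescence slope higher than the sample average by over 3 SD, cut at about -0.22 in these data, passing the limit was not always enough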;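 further: slope of raw intensity against log time taken from 70 to 1610 s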); details: recombinant KvBeta, 4-cyanobenzaldehyde reduction, at 10 µM, stronger effect = higher value
Chain of Voltage-gated potassium channel subunit beta-2 (Rattus norvegicus) (P62483 whole entry, looked up): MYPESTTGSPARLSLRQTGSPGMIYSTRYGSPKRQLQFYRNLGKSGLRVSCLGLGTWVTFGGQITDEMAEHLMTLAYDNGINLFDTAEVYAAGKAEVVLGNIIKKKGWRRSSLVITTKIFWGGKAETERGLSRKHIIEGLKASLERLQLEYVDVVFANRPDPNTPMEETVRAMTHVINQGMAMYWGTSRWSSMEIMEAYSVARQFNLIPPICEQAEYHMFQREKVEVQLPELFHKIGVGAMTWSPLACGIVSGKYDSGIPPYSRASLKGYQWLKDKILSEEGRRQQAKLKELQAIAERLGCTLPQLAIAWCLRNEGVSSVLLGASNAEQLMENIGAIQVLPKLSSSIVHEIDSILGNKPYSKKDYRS

[6] = target: Voltage-gated potassium channel subunit beta-2 (Rattus norvegicus) (UniProt P62483); assay: KvBeta positive modulators, primary screen, biochemical, NADPH fluorescence (AID 623;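 active means NADPH fluorescence slope more negative than the mean of all samples by about 3 SD, 99.7% confidence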;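 further: fluorescence intensity change per second fitted from 20 to 320 s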); details: Recombinant KvBeta, NADPH fluorescence decrease slope, 10 min; at 10 µM; stronger effect = lower value
[7] = target: Alpha-2C adrenergic receptor (Homo sapiens) (UniProt P18825); assay: modulators of alpha2C/GIRK thallium flux, primary screen, cell-based, HEK293 alpha2C/GIRK1/2 (AID 624;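 active means fluorescence slope after compound addition differing from the mean of all screened samples at 99.7% confidence, in either direction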;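 further: slope of fluorescence ratio to pre-addition baseline per second over 15 to 24 s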); details: thallium flux BTC fluorescence, at 10 µM, actives lie on both sides
Chain of Alpha-2C adrenergic receptor (Homo sapiens) (P18825 whole entry, looked up): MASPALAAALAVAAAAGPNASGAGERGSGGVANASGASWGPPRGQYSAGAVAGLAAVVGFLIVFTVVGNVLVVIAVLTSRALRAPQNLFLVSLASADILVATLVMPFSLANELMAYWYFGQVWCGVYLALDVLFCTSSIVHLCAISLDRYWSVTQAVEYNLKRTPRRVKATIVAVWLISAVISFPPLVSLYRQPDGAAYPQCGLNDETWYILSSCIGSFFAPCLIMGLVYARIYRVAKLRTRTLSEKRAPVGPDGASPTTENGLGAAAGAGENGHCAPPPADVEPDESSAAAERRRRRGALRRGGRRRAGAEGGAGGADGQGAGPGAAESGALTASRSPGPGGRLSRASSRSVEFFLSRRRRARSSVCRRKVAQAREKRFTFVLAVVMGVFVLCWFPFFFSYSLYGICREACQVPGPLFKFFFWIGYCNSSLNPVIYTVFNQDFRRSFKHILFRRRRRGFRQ

[8] = inhibitors of larval lipid processing in zebrafish, primary screen, whole organism, PED6 fluorescence, gall bladder and intestine (AID 686;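 active means a full or partial loss of lipid-probe fluorescence in the fish gall bladder, intestine or both, judged by eye; inactive means no fluorescence loss, or compound toxic to the fish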;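 further: larvae 5 to 7 days old with five fish per well; signal comes from phospholipase A2 cleavage of quenched PED6 carried via bile; overnight exposure to compound and PED6 before scoring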); details: Zebrafish larvae PED6 lipid processing, fluorescence scoring; screened at 20 µM (by protocol)
Method in brief: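 System: live zebrafish larvae aged 5-7 days, whole organism; measure: graded gall bladder and intestinal fluorescence inhibition per well; incubation: overnight exposure; reagent: ingested quenched lipid PED6 at 100 nM; signal: By-eye fluorescence microscopy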

[9] = inhibitors of Chlamydomonas gravitaxis, primary screen, whole organism, Chlamydomonas reinhardtii, WT vs cilia-less mutant, absorbance, 96-well (AID 463189;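 active means inhibition at or above 50% relative to wild type and mutant plate controls; inactive means inhibition below 50%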;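 further: 0% = wild type cc124 cells in DMSO and 100% = ciliumless bld1 mutant cells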); details: OD600 absorbance, 2 days, at 10 µM, stronger effect = higher value
[10] = measured here: cell density z-score
[11] = measured here: nuclear c-Myc green intensity z-score
[12] = measured here: nuclear pErk red intensity z-score, stronger effect = higher value

Row | SMILES | cell count [1] | inhibition [1] | inhibition [2] | nuclei count [2] [%] | z-score [3, 10] | z-score [3, 11] | z-score [3, 12] | inhibition [4] | fluorescence slope [5] | NADPH fluorescence slope [6] | slope [7] | outcome [8] | inhibition [9]
1 | COc1cccc(C2=CC(c3ccccc3)n3ncnc3N2)c1 (stereo not given) | 565 | 3.2% (inactive) | 36.2% (inactive) | 163 | -0.222 | -0.0591 | 0.0878 | -8.76% (inactive) | -0.0434 (active) | -2e-07 (inactive) | 0.00478 (inactive) | inactive | 10.9% (inactive)
2 | CCOCCSc1nc2c(c(=O)[nH]c(=O)n2C)n1CCCc1ccccc1 | 487 | -2.4% (inactive) | -80.2% (inactive) | 133 | 0.294 | -0.866 | -0.255 | -3.5% (inactive) | -0.515 (inactive) | -6.3e-05 (inactive) | 0.00557 (inactive) | inactive | -2.75% (inactive)
3 | CCCCn1c(O)c(C=NCCCN(C)C)c(=O)[nH]c1=O | 445 | 4.1% (inactive) | -38.4% (inactive) | 117 | 1.16 | -1.01 | -0.649 | 4.25% (inactive) | -0.44 (inactive) | 2.3e-06 (inactive) | 0.0074 (inactive) | inactive | 10.3% (inactive)
4 | O=S(=O)(c1ccccc1)N1CCC(N2CCCCCC2)CC1 | 360 | -15.1% (inactive) | -30.4% (inactive) | 107 | -1.31 | -0.622 | 0.193 | -8.95% (inactive) | -0.39 (inactive) | 2.7e-05 (inactive) | 0.00532 (inactive) | inactive | 32.5% (inactive)
5 | CCCCNC(=O)N1CCOCCOCCN(C(=O)NCCCC)CCOCC1 | 524 | -14.1% (inactive) | -164% (inactive) | 138 | 2.57 | -1.63 | -0.914 | 31.7% (inactive) | -0.55 (inactive) | -2.2e-05 (inactive) | 0.0049 (inactive) | inactive | 9.99% (inactive)
6 | COc1ccc(Nc2cc(C)nc3ccccc23)cc1 | 467 | -5.2% (inactive) | 36% (inactive) | 118 | 0.29 | 0.934 | -1.53 | 4.72% (inactive) | -0.429 (inactive) | -2.1e-05 (inactive) | 0.00465 (inactive) | inactive | 17.6% (inactive)
7 | COc1ccc(C(=O)C(CN2CCCC2)c2ccccc2)cc1 (stereo not given) | 653 | -4.3% (inactive) | 0.2% (inactive) | 178 | -0.885 | 0.507 | 1.21 | 1.75% (inactive) | -0.521 (inactive) | -8.7e-05 (inactive) | 0.00506 (inactive) | inactive | 5.7% (inactive)
8 | CCCOc1cc(CN2CCCCC2)cc(C(C)=O)c1 | 662 | -7.2% (inactive) | -40.5% (inactive) | 182 | 0.934 | -0.767 | 0.549 | 15.1% (inactive) | -0.493 (inactive) | -6.5e-05 (inactive) | 0.00496 (inactive) | inactive | 3.11% (inactive)
9 | COc1cc(C)nc(Oc2ccc(OCCOc3ccc(C)cc3)nn2)n1 | 440 | -2.4% (inactive) | -191% (inactive) | 163 | 0.149 | -0.102 | 0.972 | 2.46% (inactive) | -0.415 (inactive) | -3.1e-05 (inactive) | 0.00505 (inactive) | inactive | 3.2% (inactive)
10 | CCOC(=O)c1c(C)[nH]sc1=S | 569 | -2.6% (inactive) | 42.2% (inactive) | 95.8 | -1.01 | 0.222 | 0.907 | 9.82% (inactive) | -0.335 (inactive) | -1.2e-06 (inactive) | 0.00974 (inactive) | inactive | 30.1% (inactive)
11 | Cc1nnc(SCCC#N)n(CCC#N)c1=O | 585 | -13.5% (inactive) | 24.6% (inactive) | 164 | -0.25 | 0.45 | 2.53 | 1.12% (inactive) | -0.396 (inactive) | -3e-05 (inactive) | 0.00584 (inactive) | inactive | 7.85% (inactive)
12 | CC(C)OC(=O)c1sc2nc3c(cc2c1N)C(=O)CCC3 | 334 | -8% (inactive) | -109% (inactive) | 159 | 1.59 | -1.25 | -0.674 | 9.42% (inactive) | -0.403 (inactive) | -9.2e-05 (inactive) | 0.0073 (inactive) | inactive | -4.23% (inactive)
13 | COc1ccc(C=NCCC2(O)CC(C)N(C)CC2C)cc1 (stereo not given) | 340 | -16.4% (inactive) | -85.1% (inactive) | 131 | 0.907 | -0.705 | -1.22 | -7.01% (inactive) | -0.427 (inactive) | -6e-05 (inactive) | 0.00607 (inactive) | inactive | 7.82% (inactive)
14 | O=C1c2ccccc2C(=O)N1CCN1CCc2ccccc21 | 404 | -3.1% (inactive) | -131% (inactive) | 166 | 0.756 | -0.637 | -0.565 | 13.2% (inactive) | -0.394 (inactive) | -5.6e-05 (inactive) | 0.00539 (inactive) | inactive | -3.59% (inactive)
15 | OCCOCCNc1ncnc2c1cnn2-c1ccccc1 | 472 | -2% (inactive) | -38.9% (inactive) | 162 | -0.85 | 1.86 | 0.161 | 16.8% (inactive) | -0.374 (inactive) | -1.3e-05 (inactive) | 0.00585 (inactive) | inactive | 0.488% (inactive)
16 | CC1(C)Cc2c(sc3nc(SCC#N)n(C4CCCCC4)c(=O)c23)CO1 | 633 | -10.8% (inactive) | 51% (inactive) | 154 | -1.73 | 0.192 | 0.926 | 6.04% (inactive) | -0.356 (inactive) | -4.5e-05 (inactive) | 0.0054 (inactive) | inactive | -8.06% (inactive)
17 | O/N=C1\CCc2cc(Cl)ccc21 | 384 | -4% (inactive) | -24.4% (inactive) | 101 | -3.01 | 0.785 | -0.837 | -0.159% (inactive) | -0.48 (inactive) | -0.000244 (inactive) | 0.0047 (inactive) | inactive | -12.6% (inactive)
18 | COC(=O)C1=C(N)Oc2cc(C)oc(=O)c2C1c1ccncc1 (stereo not given) | 346 | -2.7% (inactive) | 29.3% (inactive) | 149 | -0.595 | -0.189 | 1.46 | -2.59% (inactive) | -0.404 (inactive) | -0.000149 (inactive) | 0.00558 (inactive) | active; weak signal in gallbladder and intestine | 28.1% (inactive)
19 | C#CCSC1=C(C#N)C(c2cccs2)C(C(=O)OCC)=C(C)N1 (stereo not given) | 674 | -1.7% (inactive) | -59.4% (inactive) | 167 | -0.719 | 0.591 | 0.242 | -7.28% (inactive) | -0.417 (inactive) | 4.3e-06 (inactive) | 0.00405 (inactive) | inactive | -6.51% (inactive)
20 | Nc1ccc(Cl)cc1/C(=N/O)c1ccccc1 | 337 | -13.8% (inactive) | -23% (inactive) | 65.2 | 0.198 | 0.536 | -0.0149 | 1.75% (inactive) | -0.451 (inactive) | 9e-06 (inactive) | 0.00461 (inactive) | inactive | 16.2% (inactive)
21 | CSCCC(CO)NC(=O)OCc1ccccc1 (stereo not given) | 562 | -15% (inactive) | -130% (inactive) | 142 | 1.72 | -0.612 | -0.962 | 3.97% (inactive) | -0.503 (inactive) | -8.5e-05 (inactive) | 0.00774 (inactive) | inactive | 2.98% (inactive)
22 | C=COC(=O)CSc1nc(-c2cccs2)ccc1C#N | 659 | -10.8% (inactive) | -26.9% (inactive) | 152 | -1.42 | 1.7 | 0.138 | -5.62% (inactive) | -0.385 (inactive) | -2.3e-06 (inactive) | 0.0065 (inactive) | inactive | 8.37% (inactive)
23 | COc1ccc2c(c1)nc(N)n2Cc1ccccc1 | 570 | -4.4% (inactive) | 15% (inactive) | 168 | 2.35 | -1.31 | 1.13 | 15.8% (inactive) | -0.388 (inactive) | -2.5e-05 (inactive) | 0.004 (inactive) | inactive | 12.8% (inactive)
24 | COc1ccccc1Cn1c2nc3ccccc3nc2c2c(=O)n(CC(C)C)cnc21 | 340 | -7.7% (inactive) | -28.2% (inactive) | 148 | 0.356 | -0.852 | -0.477 | -8.59% (inactive) | -0.425 (inactive) | -0.000144 (inactive) | 0.00898 (inactive) | inactive | 6.68% (inactive)
25 | CCOc1ccc(Cn2c(O)cc(=O)[nH]c2=O)cc1 | 530 | 1.9% (inactive) | -97.4% (inactive) | 190 | 0.509 | 0.944 | -0.603 | 14% (inactive) | -0.322 (inactive) | 9.9e-06 (inactive) | 0.00555 (inactive) | inactive | -15% (inactive)
